Experimental data from the RNAGym collection of RNA variant scans (doi:10.1126/science.aae0568).
Fewer inactive variants are shown than the library holds.

B1: tRNA (parent)
chain: GUUCCGUUGGCGUAAUGGUAACGCGUCUCCCUCCUAAGGAGAAGACUGCGGGUUCGAGUCCCGUACGGAACG

Variants of: B1
Experiment: yeast fitness relative to wild type (ratio to wild type); higher = fitter; tRNA-Arg(CCU), competitive growth, 37 C, YPD
How it was run: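 For this measurement, the tRNA-Arg(CCU) gene was varied by chemical synthesis at a 3% per-site mutation rate across 69 sites, and each variant was placed at the native genomic locus in Saccharomyces cerevisiae. The pooled strains went through a 24-hour competition in YPD at 37°C in six parallel replicates, with amplicons from start and end populations read by 100-nucleotide paired-end sequencing. Darwinian fitness relative to wild type followed from the change in each genotype's frequency. Genotypes needed ≥ 100 starting reads, and estimates < 0.5 were set to 0.5.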

First: G18A G67A
Second: G18A G67C
The yeast fitness of the first is lower: 0.675 for the first, 0.841 for the second.

Compared with G18A G67U, G18A G68C is lower in yeast fitness: 0.75 for the first, 0.662 for the second.

Going from G18A G68C A69U to G18A U19A A70U, the yeast fitness rises from at most 0.5 to 0.657.

Compared with G18A U19A C27U, G18A U19A C61U is lower in yeast fitness: 0.707 for the first, 0.61 for the second.

G18A U19C C27G C61A U64G C66U and G18A U26A C27U C49U G58A cannot be ordered by yeast fitness: at most 0.5 for the first, at most 0.5 for the second.

Going from G18A U28C to G18A U32G A69G, the yeast fitness falls from 0.739 to at most 0.5.

First: G18A U35C U47C G50C
Second: G18A U47A
The yeast fitness of the first is lower: at most 0.5 for the first, 0.824 for the second.

G18A U53A U54G and G18A U59C A69G cannot be ordered by yeast fitness: at most 0.5 for the first, at most 0.5 for the second.

Compared with G18A U59G, G18A U64C is lower in yeast fitness: 0.776 for the first, 0.66 for the second.

G18C A20G C29A C49U A69U and G18C A20G C30A cannot be ordered by yeast fitness: at most 0.5 for the first, at most 0.5 for the second.

G18C A20G C55U G67C and G18C A20U U53C A69U cannot be ordered by yeast fitness: at most 0.5 for the first, at most 0.5 for the second.

G18C A21C C27U A37U and G18C A21G G23A A43C cannot be ordered by yeast fitness: at most 0.5 for the first, at most 0.5 for the second.

First: G18C A21G G56A
Second: G18C A21G G67A
The yeast fitness of the first is higher: 0.575 for the first, at most 0.5 for the second.

G18C A36C and G18C A36U C55U U59A cannot be ordered by yeast fitness: at most 0.5 for the first, at most 0.5 for the second.

G18C A37C C49G A70G and G18C A37U A40U U64C G67A cannot be ordered by yeast fitness: at most 0.5 for the first, at most 0.5 for the second.

Going from G18C A40C C49G to G18C A40C C49G G63A, the yeast fitness rises from at most 0.5 to 0.553.

First: G18C A40G
Second: G18C A40G A42G C66G
The yeast fitness of the first is higher: 0.64 for the first, at most 0.5 for the second.

First: G18C A42C A43C C66G
Second: G18C A43C
The yeast fitness of the first is lower: at most 0.5 for the first, 0.719 for the second.

Compared with G18C A45C A65C, G18C A45C G52A A65C is lower in yeast fitness: 0.598 for the first, at most 0.5 for the second.

Going from G18C A45U to G18C A57G, the yeast fitness rises from 0.549 to 0.715.

Going from G18C A57U C61U to G18C A69U, the yeast fitness rises from at most 0.5 to 0.695.

First: G18C A70C
Second: G18C C22A
The yeast fitness of the first is higher: 0.687 for the first, 0.582 for the second.

G18C C22A C29U A45C and G18C C22A C29U A45C A69U cannot be ordered by yeast fitness: at most 0.5 for the first, at most 0.5 for the second.

G18C C22A U32C A45C C46U A65C and G18C C22G C31U U59A G63A cannot be ordered by yeast fitness: at most 0.5 for the first, at most 0.5 for the second.

Going from G18C C22U C34G to G18C C22U G56C, the yeast fitness falls from 0.688 to 0.542.

G18C C24A A57C C66U A69C and G18C C24G A36C G38C G58C cannot be ordered by yeast fitness: at most 0.5 for the first, at most 0.5 for the second.

G18C C24G A36C G38C U54C G58C and G18C C24G C34U C49A U64C G67A cannot be ordered by yeast fitness: at most 0.5 for the first, at most 0.5 for the second.

G18C C24G C46A and G18C C24G C46G cannot be ordered by yeast fitness: at most 0.5 for the first, at most 0.5 for the second.

First: G18C C24G U35C G50C C55G
Second: G18C C24U C29G C30G
The yeast fitness of the first is lower: at most 0.5 for the first, 0.593 for the second.

G18C C27G G48A C66G G67A and G18C C27U C55G A65G G68C cannot be ordered by yeast fitness: at most 0.5 for the first, at most 0.5 for the second.

G18C C27U C61A and G18C C27U G38A G39C U64C cannot be ordered by yeast fitness: at most 0.5 for the first, at most 0.5 for the second.

Compared with G18C C27U G68C, G18C C29G A36C G44C G50A is lower in yeast fitness: 0.548 for the first, 0.526 for the second.

Compared with G18C C29G A36C G44C G50A C66A, G18C C29G A45G C66U is higher in yeast fitness: at most 0.5 for the first, 0.613 for the second.

Compared with G18C C29U, G18C C29U A43G C49A is lower in yeast fitness: 0.546 for the first, at most 0.5 for the second.

G18C C29U A70C and G18C C29U C30U G67A cannot be ordered by yeast fitness: at most 0.5 for the first, at most 0.5 for the second.

First: G18C C30G C46U G48A U54G
Second: G18C C30U A45U
The yeast fitness of the first is lower: at most 0.5 for the first, 0.549 for the second.

G18C C30U C31G G50A and G18C C31A A43G G58C A65G cannot be ordered by yeast fitness: at most 0.5 for the first, at most 0.5 for the second.

G18C C31G A42G G67A and G18C C33A A36C G51C cannot be ordered by yeast fitness: at most 0.5 for the first, at most 0.5 for the second.

First: G18C C33A U54A C62A
Second: G18C C33G A36C C46A
The yeast fitness of the first is higher: 0.577 for the first, at most 0.5 for the second.

First: G18C C33G C49A C55U
Second: G18C C34G G39C
The yeast fitness of the first is higher: 0.517 for the first, at most 0.5 for the second.

G18C C34G G58C and G18C C46U C61G cannot be ordered by yeast fitness: at most 0.5 for the first, at most 0.5 for the second.

G18C C49G C61G and G18C C49U C62U cannot be ordered by yeast fitness: at most 0.5 for the first, at most 0.5 for the second.

Compared with G18C C49U G56C G58A, G18C C55G is higher in yeast fitness: at most 0.5 for the first, 0.585 for the second.

Compared with G18C C55U, G18C C60U G67A is lower in yeast fitness: 0.532 for the first, at most 0.5 for the second.

Going from G18C C62G C66A to G18C C66U, the yeast fitness rises from at most 0.5 to 0.59.

G18C G23A C24U C61U and G18C G23A C61A cannot be ordered by yeast fitness: at most 0.5 for the first, at most 0.5 for the second.

G18C G23A C61U and G18C G23A G25A C49U C60G cannot be ordered by yeast fitness: at most 0.5 for the first, at most 0.5 for the second.

G18C G23A G25C A37G A43C and G18C G23A G25C A37G A43C C55G G63A G68A cannot be ordered by yeast fitness: at most 0.5 for the first, at most 0.5 for the second.

G18C G23A G25C A37G A65G and G18C G23C G39A cannot be ordered by yeast fitness: at most 0.5 for the first, at most 0.5 for the second.

Compared with G18C G23C G48A, G18C G25C is higher in yeast fitness: at most 0.5 for the first, 0.677 for the second.

G18C G25C C33U C61U and G18C G25C U28G A42G U47C C49U A57U cannot be ordered by yeast fitness: at most 0.5 for the first, at most 0.5 for the second.

G18C G38A A43U A45G A57G U59C and G18C G39C G50A cannot be ordered by yeast fitness: at most 0.5 for the first, at most 0.5 for the second.

G18C G41C A43C C55U and G18C G44A C62G cannot be ordered by yeast fitness: at most 0.5 for the first, at most 0.5 for the second.

Going from G18C G48A C55A to G18C G48A C66U, the yeast fitness rises from at most 0.5 to 0.545.

G18C G48A U53G and G18C G51A A69G cannot be ordered by yeast fitness: at most 0.5 for the first, at most 0.5 for the second.

G18C G51C C61G A70C and G18C G52A A57U A65C cannot be ordered by yeast fitness: at most 0.5 for the first, at most 0.5 for the second.

Going from G18C G58A to G18C G58C, the yeast fitness falls from 0.701 to 0.635.

First: G18C G63A
Second: G18C U19A A36U
The yeast fitness of the first is higher: 0.535 for the first, at most 0.5 for the second.

First: G18C U19C
Second: G18C U19C A21G C61U
The yeast fitness of the first is higher: 0.587 for the first, at most 0.5 for the second.

G18C U19G A20G C33A U35C C66A and G18C U19G A45C G67A cannot be ordered by yeast fitness: at most 0.5 for the first, at most 0.5 for the second.

Compared with G18C U19G C27U A43U A65U, G18C U26A U53C is higher in yeast fitness: at most 0.5 for the first, 0.549 for the second.

G18C U26C U28A A65U and G18C U26G C55G cannot be ordered by yeast fitness: at most 0.5 for the first, at most 0.5 for the second.

First: G18C U28A A42U
Second: G18C U28C
The yeast fitness of the first is lower: at most 0.5 for the first, 0.663 for the second.

G18C U28G A36C G38C and G18C U35A A45C G48A cannot be ordered by yeast fitness: at most 0.5 for the first, at most 0.5 for the second.

Compared with G18C U35G G41C G56A A65G C66U, G18C U47A is higher in yeast fitness: at most 0.5 for the first, 0.553 for the second.

G18C U47A A70U and G18C U53C C61U cannot be ordered by yeast fitness: at most 0.5 for the first, at most 0.5 for the second.

First: G18C U59A
Second: G18U A45U U59C
The yeast fitness of the first is higher: 0.631 for the first, 0.542 for the second.

First: G18U C30U C49G
Second: G18U C31U G63A
The yeast fitness of the first is lower: at most 0.5 for the first, 0.527 for the second.

Compared with G18U G39A, G18U U26A C49U G50C is lower in yeast fitness: 0.594 for the first, at most 0.5 for the second.

First: G18U U32C A45G A57G
Second: U19A A20C A21G C30G C55G
The yeast fitness of the first is lower: at most 0.5 for the first, 0.573 for the second.

First: U19A A20G G56A
Second: U19A A21C G25C C31G C33U G67A
The yeast fitness of the first is higher: 0.956 for the first, at most 0.5 for the second.

U19A A21G A43C G51C and U19A A21G C27U C33U cannot be ordered by yeast fitness: at most 0.5 for the first, at most 0.5 for the second.

First: U19A A21G C27U C33U G67C
Second: U19A A21U
The yeast fitness of the first is lower: at most 0.5 for the first, 0.854 for the second.

First: U19A A36G U59A
Second: U19A A36U
The yeast fitness of the first is lower: at most 0.5 for the first, 0.653 for the second.

Compared with U19A A36U G50U C61U, U19A A37C is higher in yeast fitness: at most 0.5 for the first, 0.778 for the second.

Going from U19A A37C C49G to U19A A37U, the yeast fitness rises from 0.501 to 0.747.

Going from U19A A37U A43G A57G to U19A A40C C55A C66A, the yeast fitness falls from 0.594 to at most 0.5.

First: U19A A40G
Second: U19A A40G C55G
The yeast fitness of the first is higher: 0.75 for the first, at most 0.5 for the second.

First: U19A A40G C60U U64C
Second: U19A A42G G67U
The yeast fitness of the first is higher: 0.705 for the first, 0.585 for the second.

Compared with U19A A42G U47C, U19A A42U C46G is higher in yeast fitness: at most 0.5 for the first, 0.988 for the second.

Going from U19A A43C A69U to U19A A43U, the yeast fitness rises from 0.56 to 1.

U19A A70C and U19A A70U are the same in yeast fitness: 1.03 for the first, 1.03 for the second.

First: U19A C22G
Second: U19A C22G A45U C49U U64A
The yeast fitness of the first is higher: 0.919 for the first, at most 0.5 for the second.

In the case of U19A C22G A70U, the yeast fitness is reported as 0.509.
